In PMC6061379 (Clinical Drug Investigation, 2018):
“And” between values parts separate entries of the source, which are not always exact repeats. Equal entries are not always repeated. Where two headings read alike, the source gives them in different places.

What was measured:
[1] = format: in vivo, human; conditions: for AUC0–∞, GLSMR (90% CI) versus normal renal function group / Cmax, GLSMR (90% CI) versus normal renal function group: plasma; for AUC0–∞, GLSMR (90% CI) versus normal renal function group / Cmax, GLSMR (90% CI) versus normal renal function group / CL/F, GLSMR (90% CI) versus normal renal function group / Increase in AUC0–∞ compared to subjects with normal renal function / Increase in Cmax compared to subjects with normal renal function: verinurad 15 mg; for CL/F total body clearance, GM (95% CI): verinurad 15 mg single oral dose, fasted
In short: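 Males aged 18–85 y with sUA 4.5–10 mg/dl, grouped by Cockcroft-Gault eCrCl (normal ≥90, mild 60–<90, moderate 30–<60, severe 15–<30 ml/min). Normal group matched for age and BMI. Single 15 mg dose. Serial blood sampled up to 72 h post-dose; plasma acidified. Parent and metabolites measured by validated LC-MS/MS. Non-compartmental parameters, ln-transformed, fixed-effects model, geometric mean ratios with 90% CI versus normal.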

[2] = Urinary pharmacokinetics after single oral verinurad 15 mg; format: in vivo, human; conditions: for fe0–72 fraction of drug excreted in urine unchanged from time zero to 72 h, GM (95% CI): verinurad 15 mg single oral dose; for CLR0–72, GLSMR (90% CI) versus normal renal function group / Decrease in renal clearance (CLR0-72) versus normal renal function: verinurad 15 mg
In short: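 Single 15 mg dose given to males grouped by Cockcroft-Gault creatinine clearance. Total-catch urine collected at 6–12 h intervals to 72 h post-dose. Parent and metabolites quantified by validated LC-MS/MS, with the acyl-glucuronide hydrolysed by 2 M KOH and measured as total aglycone. Renal clearance and fraction excreted unchanged over 0–72 h. Ln-transformed parameters compared with the normal group by fixed-effects model; geometric mean ratios with 90% CI.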

serum urate (sUA) = assay: Serum urate; format: in vivo, human; conditions: verinurad 15 mg; all groups
In short: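 Single 15 mg dose. Serial serum sampled on Day −1 (baseline) and Day 1 at preset times up to 72 h post-dose. Urate measured enzymatically. Percent change from baseline time-matched to Day −1, with maximal and mean changes derived per renal-function group.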

urinary uric acid = assay: Urinary uric acid pharmacodynamics after verinurad 15 mg; format: in vivo, human; conditions: for AeUR,0–24 h amount of urinary uric acid recovered in urine, mean (SD) / FEUA,0–24 h fractional excretion of uric acid, mean (SD) / ReUR,0–24 h rate of urinary uric acid excretion, mean (SD): following verinurad 15 mg
In short: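 Total-catch urine collected at 6–12 h intervals to 72 h after a single 15 mg dose, with a Day −1 baseline. Urate and creatinine in serum and urine measured by enzymatic method.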

Safety assessments = format: in vivo, human; conditions: for Number of adverse events / Subjects with adverse events, n (%): treatment-emergent; for Number of adverse events / Subjects with adverse events, n (%) / Number of adverse events of mild severity / Number of adverse events of moderate severity / Severe/life-threatening adverse events / Subjects with adverse events of mild severity, n (%) / Subjects with adverse events of moderate severity, n (%): verinurad 15 mg
In short: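 Males with normal or impaired renal function were housed in the study centre from Day −2 until final procedures after a single 15 mg dose. Assessments covered adverse events (MedDRA v17.0), clinical laboratory tests, vital signs, ECGs and physical examinations. Clinically relevant laboratory abnormalities were graded for severity by the investigator using Rheumatology Common Toxicity Criteria v2.0.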

Plasma protein binding = format: in vitro ADME; conditions: human
URAT1 = conditions: read-out: half-maximal inhibitory constant in inhibiting URAT1; cited from earlier work
[3] = humans, cited from earlier work
sUA = conditions: doses as low as; cited from earlier work
[4] = moderate renal impairment (N = 7)
[5] = severe renal impairment (N = 7)
[6] = moderate renal impairment (N = 8)
[7] = verinurad 15 mg single dose, all groups

SMILES: CC(C)(Sc1ccncc1-c1ccc(C#N)c2ccccc12)C(=O)O [Verinurad]
- AUC0–∞, GLSMR (90% CI) versus normal renal function group ([1]; mild renal impairment): 124% (88.8–173)
- Cmax, GLSMR (90% CI) versus normal renal function group ([1]; mild renal impairment): 153% (115–203)
- AUC0–∞, GLSMR (90% CI) versus normal renal function group ([1]; moderate renal impairment): 248% (168–366)
- Cmax, GLSMR (90% CI) versus normal renal function group ([1]; moderate renal impairment): 173% (131–230)
- AUC0–∞, GLSMR (90% CI) versus normal renal function group ([1]; severe renal impairment): 230% (146–363)
- Cmax, GLSMR (90% CI) versus normal renal function group ([1]; severe renal impairment): 228% (155–336)
- CL/F total body clearance, GM (95% CI) ([1]; mild renal impairment (N = 8)): 74.8 (53.7–104) L/h
- CL/F total body clearance, GM (95% CI) [1, 4]: 37.3 (23.7–58.9) L/h
- CL/F total body clearance, GM (95% CI) ([1]; normal renal function (N = 8)): 92.6 (68.7–125) L/h
- CL/F total body clearance, GM (95% CI) [1, 5]: 40.3 (22.6–71.7) L/h
- CL/F, GLSMR (90% CI) versus normal renal function group ([1]; mild renal impairment): 80.8% (57.9–113)
- Increase in AUC0–∞ compared to subjects with normal renal function ([1]; mild renal impairment): 24%
- Increase in Cmax compared to subjects with normal renal function ([1]; mild renal impairment): 53%
- CL/F, GLSMR (90% CI) versus normal renal function group ([1]; moderate renal impairment): 40.3% (27.3–59.5)
- Increase in AUC0–∞ compared to subjects with normal renal function ([1]; moderate renal impairment): 148%
- Increase in Cmax compared to subjects with normal renal function ([1]; moderate renal impairment): 73%
- CL/F, GLSMR (90% CI) versus normal renal function group ([1]; severe renal impairment): 43.5% (27.5–68.7)
- Increase in AUC0–∞ compared to subjects with normal renal function ([1]; severe renal impairment): 130%
- Increase in Cmax compared to subjects with normal renal function ([1]; severe renal impairment): 128%
- fe0–72 fraction of drug excreted in urine unchanged from time zero to 72 h, GM (95% CI) [2, 4]: 1.05 (0.561–1.96) %
- fe0–72 fraction of drug excreted in urine unchanged from time zero to 72 h, GM (95% CI) ([2]; normal renal function (N = 8)): 0.814 (0.508–1.31) %
- fe0–72 fraction of drug excreted in urine unchanged from time zero to 72 h, GM (95% CI) [2, 5]: 0.362 (0.202–0.647) %
- CLR0–72, GLSMR (90% CI) versus normal renal function group ([2]; mild renal impairment): 95.4% (60.6–150)
- Decrease in renal clearance (CLR0-72) versus normal renal function ([2]; mild renal impairment): 5% and 4.6%
- CLR0–72, GLSMR (90% CI) versus normal renal function group ([2]; moderate renal impairment): 58.3% (30.2–113)
- Decrease in renal clearance (CLR0-72) versus normal renal function ([2]; moderate renal impairment): 42%
- CLR0–72, GLSMR (90% CI) versus normal renal function group ([2]; severe renal impairment): 21.2% (13.6–32.8)
- Decrease in renal clearance (CLR0-72) versus normal renal function ([2]; severe renal impairment): 79%
- Time post-dose at which maximal percent change in sUA occurred (serum urate (sUA)): approximately 12 h
- AeUR,0–24 h amount of urinary uric acid recovered in urine, mean (SD) (urinary uric acid; mild renal impairment (N = 8)): 880 (225) mg
- FEUA,0–24 h fractional excretion of uric acid, mean (SD) (urinary uric acid; mild renal impairment (N = 8)): 16.2 (5.68) %
- ReUR,0–24 h rate of urinary uric acid excretion, mean (SD) (urinary uric acid; mild renal impairment (N = 8)): 36.6 (9.39) mg/h
- AeUR,0–24 h amount of urinary uric acid recovered in urine, mean (SD) (urinary uric acid; [4]): 707 (334) mg
- FEUA,0–24 h fractional excretion of uric acid, mean (SD) (urinary uric acid; [4]): 13.0 (7.48) %
- ReUR,0–24 h rate of urinary uric acid excretion, mean (SD) (urinary uric acid; [4]): 29.3 (13.8) mg/h
- AeUR,0–24 h amount of urinary uric acid recovered in urine, mean (SD) (urinary uric acid; normal renal function (N = 8)): 969 (299) mg
- FEUA,0–24 h fractional excretion of uric acid, mean (SD) (urinary uric acid; normal renal function (N = 8)): 13.8 (6.24) %
- ReUR,0–24 h rate of urinary uric acid excretion, mean (SD) (urinary uric acid; normal renal function (N = 8)): 40.1 (12.1) mg/h
- AeUR,0–24 h amount of urinary uric acid recovered in urine, mean (SD) (urinary uric acid; [5]): 393 (144) mg
- FEUA,0–24 h fractional excretion of uric acid, mean (SD) (urinary uric acid; [5]): 12.7 (6.43) %
- ReUR,0–24 h rate of urinary uric acid excretion, mean (SD) (urinary uric acid; [5]): 16.3 (6.02) mg/h
- Time post-dose by which ReUR returned to baseline (urinary uric acid; verinurad 15 mg): ≤ 12 h
- Subjects with TEAE possibly related to verinurad (Safety assessments; control group, oropharyngeal pain and rhinorrhea): One subject
- Number of adverse events (Safety assessments; mild renal impairment (N = 8)): 3
- Subjects with adverse events, n (%) (Safety assessments; mild renal impairment (N = 8)): 3 (37.5%)
- Number of adverse events (Safety assessments; [6]): 2
- Subjects with adverse events, n (%) (Safety assessments; [6]): 1 (12.5%)
- Number of adverse events (Safety assessments; normal renal function (N = 8)): 5
- Subjects with adverse events, n (%) (Safety assessments; normal renal function (N = 8)): 1 (12.5%)
- Number of adverse events (Safety assessments; [5]): 2
- Subjects with adverse events, n (%) (Safety assessments; [5]): 2 (28.6%)
- Adverse event-related withdrawals (Safety assessments; [7]): no AE-related withdrawals
- Changes in laboratory values or vital signs (Safety assessments; [7]): No clinically meaningful changes
- Serious adverse events (Safety assessments; [7]): no serious AEs
- Tolerability (Safety assessments; [7]): well tolerated
- Number of adverse events of mild severity (Safety assessments; mild renal impairment (N = 8)): 2
- Number of adverse events of moderate severity (Safety assessments; mild renal impairment (N = 8)): 1
- Severe/life-threatening adverse events (Safety assessments; mild renal impairment (N = 8)): 0
- Subjects with adverse events of mild severity, n (%) (Safety assessments; mild renal impairment (N = 8)): 2 (25.0%)
- Subjects with adverse events of moderate severity, n (%) (Safety assessments; mild renal impairment (N = 8)): 1 (12.5%)
- Number of adverse events of mild severity (Safety assessments; [6]): 1
- Number of adverse events of moderate severity (Safety assessments; [6]): 1
- Severe/life-threatening adverse events (Safety assessments; [6]): 0
- Subjects with adverse events of mild severity, n (%) (Safety assessments; [6]): 1 (12.5%)
- Subjects with adverse events of moderate severity, n (%) (Safety assessments; [6]): 1 (12.5%)
- Number of adverse events of mild severity (Safety assessments; normal renal function (N = 8)): 4
- Number of adverse events of moderate severity (Safety assessments; normal renal function (N = 8)): 1
- Severe/life-threatening adverse events (Safety assessments; normal renal function (N = 8)): 0
- Subjects with adverse events of mild severity, n (%) (Safety assessments; normal renal function (N = 8)): 1 (12.5%)
- Subjects with adverse events of moderate severity, n (%) (Safety assessments; normal renal function (N = 8)): 1 (12.5%)
- Number of adverse events of mild severity (Safety assessments; [5]): 1
- Number of adverse events of moderate severity (Safety assessments; [5]): 1
- Severe/life-threatening adverse events (Safety assessments; [5]): 0
- Subjects with adverse events of mild severity, n (%) (Safety assessments; [5]): 1 (14.3%)
- Subjects with adverse events of moderate severity, n (%) (Safety assessments; [5]): 1 (14.3%)
- fraction unbound (Plasma protein binding): 0.013 to 0.024
- IC50 (URAT1): 36 nM
- Parent drug excreted unchanged in urine ([3]; ref 21): about 2%
- Parent drug excreted unchanged in urine ([3]; ref 26): about 2%
- Lowest dose providing sUA lowering in humans (sUA): 2.5 mg
